Screens: PubChem, several laboratories
Only some compounds are listed: those with a hit (about 2% of all), similar ones and a draw of the others.
FLuc act counter: firefly luciferase counter-screen for stimulation assays; ATPlite luciferase biochemical, luminescence, 10 min; 0 = ATP-free wells, 1 = DMSO control; activation factor at 10 µM; 200,000 tested, under 10 active;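 active = luciferase activation factor, scaled between plate controls, of at least 2 with compound at 10 µM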
Target sequence (P08659 whole entry, looked up): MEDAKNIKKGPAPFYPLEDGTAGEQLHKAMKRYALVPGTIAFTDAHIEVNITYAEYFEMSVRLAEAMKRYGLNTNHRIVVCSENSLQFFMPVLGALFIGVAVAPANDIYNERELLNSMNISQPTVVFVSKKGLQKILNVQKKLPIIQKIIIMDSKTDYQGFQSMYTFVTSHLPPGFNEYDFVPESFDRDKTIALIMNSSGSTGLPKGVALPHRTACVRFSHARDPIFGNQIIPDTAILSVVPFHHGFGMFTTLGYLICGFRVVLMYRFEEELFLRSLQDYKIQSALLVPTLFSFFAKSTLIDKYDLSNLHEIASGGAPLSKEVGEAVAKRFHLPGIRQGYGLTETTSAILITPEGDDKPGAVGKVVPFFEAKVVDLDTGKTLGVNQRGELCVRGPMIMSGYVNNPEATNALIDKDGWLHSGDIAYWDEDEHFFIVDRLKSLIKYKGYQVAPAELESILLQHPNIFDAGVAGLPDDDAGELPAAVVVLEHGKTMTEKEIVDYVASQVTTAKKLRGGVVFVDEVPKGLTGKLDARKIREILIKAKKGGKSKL
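Assay system: Luciferase/luciferin reagent mix; Medium: PBS as buffer for the ATP substrate; Dosing: test compounds dosed from 2 mM stocks in 100% DMSO; Times: 10 min, room temperature; Signal: luminescence from luciferase reaction; Read-out: luciferase activation; Controls: No-ATP low control, compound-free enzyme-plus-ATP high control.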
PPC-1+TRAIL kill: compounds killing PPC-1 cancer cells with TRAIL present (potentiator screen, no TRAIL-free arm). PPC-1 cells + TRAIL, ATPLite viability luminescence. cell killing (% activity), % at 4 µM or 5 µM. actives 0.41% (n = 220,000). AID 1443;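 active = cell killing above 50% in the first pass at 4 µM, then a duplicate retest at 5 µM averaging 50% or more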;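 also: plate controls were cells with TRAIL plus DMSO for no effect and medium-only wells lacking cells for full effect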
FLuc inh counter: counter-screen for luciferase assay inhibitors: firefly luciferase inhibition; inhibition, % at 10 µM; ATPLite firefly luciferase biochemical luminescence, 10 min; P08659; actives 1.5% (n = 200,000);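 active = inhibition above about 50% when tested at 10 µM, limit read from the data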
HSP90 inh: blocks HSP90-mediated luciferase refolding in reticulocyte lysate | Rabbit reticulocyte lysate, luciferase refolding luminescence, 3 h | inhibition, % at 5.6 µM | actives 0.91% (n = 290,000);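 active = inhibition above the screen-wide mean plus 3 SD, computed separately per campaign, cut at about 16% in these data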;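 also: 0% = DMSO wells and 100% = 60 µM geldanamycin wells; inhibitors lower the luminescence because luciferase stays unfolded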
TRAIL sens C8: caspase-8 TRAIL sensitization; NB7+C8 cells + TRAIL, ATPlite viability luminescence; inhibition (viability loss, TRAIL sensitization), % at 10 µM; actives 1% (n = 360,000); AID 624354;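 active = compounds causing at least 50% loss of cell viability in the single-dose screen, relative to plate controls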
HSP90 inh confirm: HSP90 inhibition, confirmation assay; shares compounds with HSP90 inh; rabbit reticulocyte lysate, luciferase refolding luminescence, 3 h; AID 1846; actives 64% (n = 2,300); inhibition, % at 5.9 µM; in the data active = inhibition above about 18%;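 also: 0% = vehicle wells and 100% = reference inhibitor wells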
FLuc counter: firefly luciferase inhibition, HSP90 counter-screen | shares compounds with HSP90 inh | purified native firefly luciferase, luminescence | inhibition, % at 5.9 µM | actives 48% (n = 2,300);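 active = inhibition above the mean inhibition of all tested sample wells plus 3 SD, cut at about 10% in these data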;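 also: 0% = DMSO with luciferase and 100% = wells lacking luciferase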
* = called active by the depositor; x = no result shown.

SMILES | FLuc act counter | PPC-1+TRAIL kill | FLuc inh counter | HSP90 inh | TRAIL sens C8 | HSP90 inh confirm | FLuc counter
O=C(Nc1ccc(Cl)cc1)C1C2CCCCC21 (centres undefined) | x | x | x | 2 | 18 | x | x
CC(C)(C)c1ccc(C(=O)O/N=C(\N)c2ccccc2)cc1 | x | x | x | 69* | 93* | 25* | 20*
COc1ccc(C(=O)CSc2ccccc2C(=O)O)cc1 | 0.7 | 28 | 30 | 32* | 3 | 32* | -7
COc1ccc(C(=O)Nc2ccc3ncccc3c2)cc1 | x | x | x | 29* | 83* | 49* | 29*
COc1cc(/C=N/Nc2ccccc2)ccc1OC(=O)c1cccs1 | 1 | 14 | -2 | -2 | x | x | x
O=C(Nc1ccc2nc3n(c(=O)c2c1)CCCCC3)c1cc([N+](=O)[O-])ccc1F | x | x | x | 34* | 42 | 15 | 4
O=C(NNS(=O)(=O)c1ccc(F)cc1)C1CC(c2cccnc2)=NO1 (centres undefined) | 1 | 25 | 2 | 21* | -13 | 3 | 0
COc1cccc(C(=O)COC(=O)CCC(=O)NC2CCCCC2)c1 | 1 | 12 | 4 | -1 | -8 | x | x
O=C(Nc1ccc2c(c1)OCCO2)c1ccc(Cl)cc1Cl | x | x | x | 33* | 72* | 40* | 30*
COc1ccccc1S(=O)(=O)N(C)C[C@@H]1OCc2cnnn2CCCC(=O)N([C@@H](C)CO)C[C@H]1C | x | x | x | x | -5 | x | x
COc1cc(NCCCCCCCN)c2ncccc2c1 | 1 | 40 | 5 | 80* | 46 | 7 | -2
CCC(C)c1ccc2oc(-c3ccc(NC(=O)Cn4cnc5c(=O)n(C)c(=O)n(C)c54)cc3)nc2c1 (centres undefined) | 1 | 15 | 2 | 26* | 80* | 27* | 18*
FC(F)(F)c1ccc(Cl)c(Nc2nnc(-c3ccncc3)s2)c1 | x | x | x | x | 16 | x | x
CCCOc1ccc(C(=O)Nc2nc(C)c(Cc3ccc4c(c3)OCO4)s2)cc1 | 1 | -2 | -2 | 24* | 2 | 3 | -12
Cc1ccc(C)c(N(Cc2cc3ccc(C)cc3[nH]c2=O)C(=O)c2ccco2)c1 | x | -6 | x | 18* | 19 | 1 | -5
CCOC(=O)Cn1nc2oc(=O)c(CCN3CCN(c4ccccc4OC)CC3)c(C)c2c1C | x | x | x | x | -4 | x | x
CC1CCC2(CC1)NC(=O)N(CC(=O)NCc1ccc3c(c1)OCO3)C2=O (centres undefined) | x | 11 | x | 2 | 2 | x | x
COc1ccc(/C(N)=N/OC(=O)c2ccco2)cc1 | 0.3 | 34 | 68* | 41* | 48 | 60* | 43*
O=C1N=C(N2CCOCC2)S/C1=C1\C(=O)N(Cc2ccccc2)c2ccc(Br)cc21 | 1 | -11 | -2 | x | x | x | x
CCCCn1c(SC(C)C(N)=O)nc2cc(C(=O)OC)ccc2c1=O (centres undefined) | 1 | 12 | -3 | 28* | 1 | -2 | -6
CCc1ccc(-c2nc(NC(=S)NC(=O)c3cccs3)sc2C)cc1 | 1 | 5 | -5 | 1 | -34 | x | x
CCCOc1ccc(/C=c2\sc3nc(-c4ccco4)nn3c2=O)cc1OCC | 1 | 4 | 0 | 3 | 5 | x | x
Cc1ccccc1CC1(CO)CCCN(Cc2nc(-c3cccs3)oc2C)C1 (centres undefined) | 1 | -1 | -4 | 3 | 3 | x | x
O=C(O)c1cccc(NC(=S)N/N=C/c2ccccn2)c1 | 0.6 | 13 | 37 | 35* | 23 | 61* | 49*
CC(=O)c1ccc(S(=O)(=O)NCCCC(=O)N(C)Cc2ccc3c(c2)OCO3)cc1 | x | x | x | x | 8 | x | x
SMILES | FLuc act counter | PPC-1+TRAIL kill | FLuc inh counter | HSP90 inh | TRAIL sens C8 | HSP90 inh confirm | FLuc counter
O=C(CC1(CC(=O)N2CCOCC2)CCCC1)Nc1ccccc1 | x | x | x | x | 6 | x | x
CCC(Sc1nc2cc(OC)c(OC)cc2c(=O)n1CCc1ccc(OC)c(OC)c1)C(=O)NCCOC (centres undefined) | 1 | 16 | -4 | 0 | 5 | x | x
Cc1cccc(CS(=O)(=O)c2ncc(Cl)c(C(=O)Nc3c(C)cccc3C)n2)c1 | x | x | x | 4 | 29 | x | x
O=C(CN1C(=O)CCC1=O)Nc1cccc2c1C(=O)NC2=O | 1 | -3 | -2 | 21* | -5 | 3 | -3
O=C(N/N=C\c1ccc(Cl)s1)c1ccc(Cn2cccn2)o1 | 1 | -11 | 2 | -1 | -1 | x | x
CCCc1ccc(-c2ccc(C(=O)O)cc2)nc1 | 0.8 | 11 | 23 | 50* | 11 | 56* | 26*
Cc1cc(/C=C2\SC(=O)N(C)C2=O)c(C)n1-c1ccc(O)cc1 | x | x | x | 48* | 27 | 64* | 63*
NC(=O)Cc1ncc(C(F)(F)F)cc1Cl | 1.1 | 10 | -9 | 25* | -10 | -1 | -5
C=CCn1c(C)cc(C(=O)COc2ncnc3sccc23)c1C | 0.4 | 13 | 58* | 18* | 38 | 45* | 33*
COc1ccc(C(O)c2nc(-c3cccc(C(=O)O)c3)cs2)cc1 (centres undefined) | x | x | x | x | 0 | x | x
COCCCNC(=O)c1cccn2c(=O)c3cc4ccccc4cc3nc12 | 0.9 | 24 | 6 | 17* | 28 | 26* | 18*
CCCc1nc(SCC(=O)Nc2nc3c(s2)CCCC3)c2ccccc2n1 | 1 | -3 | -3 | 19* | 1 | 11 | 0
O=C(CCCc1ccccc1)Nc1cccc(C(=O)O)c1 | 0.9 | 19 | 14 | 61* | 13 | 71* | 75*
O=C(/C=C/c1ccccc1)c1ccc2c(c1)OCCCCO2 | 0.1 | 7 | 88* | 33* | 15 | 33* | 29*
COc1ccccc1-c1nnc(Nc2nc3c(OC)cccc3s2)o1 | 0.9 | 7 | 12 | 1 | 30 | x | x
Cc1ccc(-n2ncc(Br)c(Br)c2=O)cc1 | 0.9 | 20 | 8 | 0 | 1 | x | x
Cc1ccc(NC(=O)c2ccc(N3CCCC3=O)cc2)cc1S(=O)(=O)N1CCCCC1 | x | x | x | x | -1 | x | x
O=C(O)c1cc(N/N=C/C(Cl)=C/c2ccccc2)ccc1Cl | 0.7 | 16 | 35 | 48* | 17 | 89* | 80*
